High-throughput results (PubChem BioAssay)
GPR7 antagonist: antagonists of human GPR7 (neuropeptides B/W receptor 1) | inhibition, % at 4.4 µM | 290,000 tested, 1.1% active | GPR7-expressing cells, fluorescence antagonist assay | P48145; in the data active = inhibition above about 16%, passing the limit was not always enough;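 note: cells stimulated with the agonist NPW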
Target sequence (P48145 whole entry, looked up): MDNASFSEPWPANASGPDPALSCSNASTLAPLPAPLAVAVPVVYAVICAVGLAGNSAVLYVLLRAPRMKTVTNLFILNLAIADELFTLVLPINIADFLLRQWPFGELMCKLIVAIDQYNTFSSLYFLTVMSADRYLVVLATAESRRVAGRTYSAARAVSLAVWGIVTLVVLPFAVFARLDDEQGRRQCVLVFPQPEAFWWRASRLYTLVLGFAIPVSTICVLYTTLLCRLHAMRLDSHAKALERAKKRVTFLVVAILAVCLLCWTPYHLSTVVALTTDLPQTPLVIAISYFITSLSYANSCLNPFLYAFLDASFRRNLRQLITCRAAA
TAAR1 ag: agonists of human TAAR1; CHO RD-HGA16 TAAR1, Fluo-8 calcium fluorescence; vehicle wells 0%, saturating PEA agonist 100%; activation, % at 3 µM; 360,000 tested, 0.99% active;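 active = activation above the mean activation of all test compounds in the run plus 3 SD, cut at about 38% in these data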
Target sequence (Q96RJ0 whole entry, looked up): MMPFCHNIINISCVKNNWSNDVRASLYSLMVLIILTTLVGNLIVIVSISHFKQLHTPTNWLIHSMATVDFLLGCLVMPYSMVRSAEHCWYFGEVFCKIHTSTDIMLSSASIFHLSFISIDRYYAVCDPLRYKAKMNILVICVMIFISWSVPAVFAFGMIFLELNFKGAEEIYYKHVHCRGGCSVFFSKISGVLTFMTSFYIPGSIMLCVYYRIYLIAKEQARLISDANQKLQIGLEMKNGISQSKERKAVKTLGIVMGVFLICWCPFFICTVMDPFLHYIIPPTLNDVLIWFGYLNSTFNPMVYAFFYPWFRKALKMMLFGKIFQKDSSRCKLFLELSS
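Test system: RD-HGA16 (CHO) cells co-expressing Gα16 and hTAAR1 | Doses: Single dose, 3 µM | Schedule: 17-24 h seeding, 75 min 37 °C dye, 30 min RT | Evaluation: % activation from peak over basal fluorescence ratio, DMSO-to-PEA scaled | Technique: Kinetic Fluo-8 calcium fluorescence | Benchmarks: Low control DMSO, high control PEA (EC100)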
OX1R antag-1: human HCRTR1 antagonism; CHO/OX1R cells, Fluo-8 calcium fluorescence, orexin A; AID 434989; 330,000 tested, 0.43% active; inhibition, % at 5 µM; O43613;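 active = inhibition above its plate's threshold, mean inhibition of all tested compounds on the plate plus 3 SD, cut at about 37% in these data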
TAAR1 antag: antagonists of human TAAR1. 360,000 tested, 1.5% active. inhibition, % at 3 µM. AID 624466. Q96RJ0. CHO RD-HGA16 TAAR1, Fluo-8 calcium fluorescence, antagonist;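 active = inhibition above a per-plate cutoff, the mean inhibition of test compounds on that plate plus 3 SD, cut at about 49% in these data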
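Test system: CHO RD-HGA16 cells bearing hTAAR1 | Reagent: β-PEA, EC80 | Compound dosing: 3 µM, single point | Schedule: Dye loading 75 min at 37 °C, then 30 min room temperature | Signal: Calcium fluorescence with Fluo-8 | Evaluation: Percent inhibition of PEA-evoked calcium signal, max/basal emission ratio | Control set: DMSO-only wells and EC80 β-PEA-stimulated wells | Repeats: Singlicate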
OX1R antag-2: antagonists of human orexin 1 receptor (OX1R). OX1R-expressing cells, FRET antagonist read-out. inhibition, % at 6.6 µM. 330,000 tested, 1.8% active; in the data active = inhibition mostly above about 38%, no sharp cut-off; inactive = mostly below about 40%
CHO parental Ca: counter-screen: ATP calcium response change in parental CHO cells. AID 463079. 330,000 tested, 0.63% active. parental CHO-K1, ATP-induced calcium, Fluo-8 fluorescence. inhibition, % at 5.6 µM;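 active = inhibition above that plate's mean sample inhibition plus 3 SD, cut at about 26% in these data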
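Test system: untransfected parental CHO cell line; also added: ATP stimulus; dosing: 5.6 µM, single dose; signal: calcium-sensitive Fluo-8 fluorescence; measure: percent inhibition of ATP-evoked calcium rise, normalized to controls; benchmarks: low control ATP plus DMSO, high control DMSO only; replication: one well per compound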
A number is an active result; i = inactive; nt = not tested or not shown. Rows were chosen to be rich in hits. Some 4.6% of all compounds tested hit in one or more screens of this group.

SMILES	GPR7 antagonist	TAAR1 ag	OX1R antag-1	TAAR1 antag	OX1R antag-2	CHO parental Ca
O=C(CSc1nnc(-c2cccs2)n1Cc1ccco1)Nc1ccc2c(c1)OCO2	i	i	i	i	i	i
Cc1[nH][nH]c(=O)c1C(c1ccc(-c2ccc(F)cc2)o1)c1c(C)[nH][nH]c1=O	i	i	i	i	i	i
O=c1cc(-c2ccccc2Cl)oc2c(NS(=O)(=O)c3cccs3)ccc(O)c12	nt	i	i	i	73	i
CC(C)OC(=O)/C(=C\c1ccc2c(c1)c1ccccc1n2C)NC(=O)c1ccccc1	i	i	i	50	i	i
CCc1nnc(N/N=C/c2ccc(-c3ccc([N+](=O)[O-])cc3)o2)n1N	i	i	i	i	i	i
O=[N+]([O-])c1ccc(CN2C=NS(=O)(=O)c3ccccc32)cc1	i	i	i	i	i	i
COC(=O)N/N=C/c1c(C)c(C(=O)c2ccc(F)cc2)n2ccccc12	i	i	i	i	i	i
COc1ccc(CCNC2=CC(=O)N(c3ccc(F)cc3)C2=O)cc1	i	i	i	i	i	39
CCCCSc1ccc2nc(-c3ccc(C#N)cc3)cn2c1	i	i	i	50	i	i
Cc1cc(C)n2nc(SCC(=O)Nc3ccc(F)cc3[N+](=O)[O-])nc2n1	nt	i	i	i	29	i
CN(CC(=O)Nc1cccc(F)c1)C(=O)c1ccc(-n2cncn2)c([N+](=O)[O-])c1	nt	i	i	i	i	i
CSc1ccc(SC2CN(Cc3ccc(C)cc3)S(=O)(=O)C2)cc1 (configuration not stated)	nt	i	nt	i	nt	nt
COc1ccc(C2(C(=O)Nc3ccc(S(=O)(=O)Nc4nc(C)cc(C)n4)cc3)CCCC2)cc1OC	i	i	i	i	i	i
C=CCOc1c(CCC)cc(CCC)cc1C(N)=O	i	i	i	i	i	93.8
Cc1cccc(C)c1OCC(=O)NC1CC1	i	i	i	i	i	i
O=C(CSc1ccc2ccccc2n1)N1CCC(c2noc3ccc(F)cc23)CC1	i	i	i	i	55	i
CSCCC(NC(N)=O)C(=O)NCC1CCCCC1 (configuration not stated)	i	i	i	i	i	i
O=C(Nc1cc([N+](=O)[O-])ccc1O)c1ccc2c(c1)C(=O)N(Cc1ccco1)C2=O	i	i	i	i	i	i
Cc1cc(Br)cc(/C=N/NC(=O)c2ccc3c(c2)OCO3)c1O	i	i	i	i	63.7	i
O=C(Nc1ccccc1)Nc1cccc(-c2nnco2)c1	i	43.8	i	i	i	i
Cc1cccc(NC2=C(NC(=O)c3ccccc3)C(=O)c3ccccc3C2=O)c1	i	i	i	i	75.0	i
Fc1ccc(-c2ccc(Nc3cccc(F)c3)nn2)cc1	i	i	i	i	i	44
CC(=O)c1ccc(N2CCC(c3cc(-c4ccc(Cl)cc4)n[nH]3)CC2)c([N+](=O)[O-])c1	i	nt	i	nt	i	43
COc1cccc(/C=C/C(=O)Nc2ccc3c(c2)OCCO3)c1OC	i	i	i	i	i	i
COc1ccccc1N1CCN(C(=O)CN2C(=O)c3ccccc3S2(=O)=O)CC1	i	i	i	i	i	i
SMILES	GPR7 antagonist	TAAR1 ag	OX1R antag-1	TAAR1 antag	OX1R antag-2	CHO parental Ca
CCOc1ccccc1N1CCN(c2nc(N)c(C#N)c(CC#N)c2C#N)CC1	i	i	i	50	i	i
CC1CN(C(=S)NC(=O)c2ccc([N+](=O)[O-])cc2)CC(C)O1 (configuration not stated)	i	i	i	i	119.5	i
CCCCC1CC(CSc2ncn[nH]2)OC1=O (configuration not stated)	i	i	i	i	i	i
O=C(NCCNC(=O)Nc1ccc(Cl)cc1)Nc1ccc(Cl)cc1	nt	i	nt	i	nt	nt
N#CCOc1coc(CN2CCN(c3cccc(Cl)c3)CC2)cc1=O	i	i	i	i	i	i
CSc1nnc(N2C(=O)C(O)=C(C(=O)c3ccco3)C2c2ccc(F)cc2)s1 (configuration not stated)	i	i	i	i	i	i
O=C(NCc1cccs1)C1CC(c2ccc(Cl)c(Cl)c2)=NO1 (configuration not stated)	i	i	i	i	i	i
O=C(Nc1ccc(F)cc1)C1CCCN1S(=O)(=O)c1cccc2nsnc12 (configuration not stated)	i	i	i	i	75	i
CC(C)CCNC(=O)C(c1cccnc1)N(CCc1ccccc1)C(=O)Cn1nnc2ccccc21 (configuration not stated)	i	39.4	i	i	i	i
CCOc1ccc(Nc2nc(Cc3nnc(SCC(=O)c4ccc(C)c(C)c4)o3)cs2)cc1	i	i	i	i	i	29.0
COc1ccccc1-c1cc2nc(NCCc3ccncc3)ccn2n1	nt	i	nt	i	nt	nt
CCOc1ccccc1NC(=O)c1ccc2[nH]c(C)c(C)c2c1	i	i	i	i	73	i
O=C(Nc1cc(F)ccc1F)C1CCCN1S(=O)(=O)c1cccc2nsnc12 (configuration not stated)	i	i	i	i	70	i
COc1cc(OC)cc(C(=O)N[C@H](C(=O)Nc2ccc(S(=O)(=O)N(C)C)cc2)C(C)C)c1	i	i	i	i	i	i
C=CCn1c(SCC(=O)Nc2ccc3c(c2)OCO3)nnc1-c1cc(Br)ccc1O	i	i	i	i	65	i
CCN(CC)c1ccc(/C=N/NC(=O)c2cccc(S(=O)(=O)Nc3ccccc3OC)c2)cc1	i	i	i	i	i	i
O=C(CC1S/C(=N/N=C/c2c[nH]c3ccc(OCc4ccccc4)cc23)NC1=O)Nc1ccccc1 (configuration not stated)	i	i	i	i	i	i
CCOC(=O)c1cc2c(=O)n3ccccc3nc2n(Cc2ccco2)c1=NC(=O)c1ccc(OC)cc1	i	i	i	i	i	i
COc1ccc(NC(=S)N2CCC3CC2c2c(Cl)cccc23)c(OC)c1 (configuration not stated)	nt	i	nt	i	nt	nt
O=C1N=c2ccccc2=C1c1sc(=S)n(CC2CCCO2)c1O (configuration not stated)	i	i	i	i	i	i
O=C1NCCCN1Cc1ccc(F)cc1Cl	i	i	nt	i	nt	nt
Cc1ccc(-c2noc(CCC(=O)NCCCN3CCN(c4cccc(Cl)c4)CC3)n2)cc1	19	i	52	i	i	i
Cc1ccc(NC(=O)CN(C2=NC3CS(=O)(=O)CC3S2)c2ccccc2)cc1 (configuration not stated)	nt	i	nt	i	nt	nt
COc1ccc2sc(-c3ccc(N(C)C)cc3)c(C#CCCO)c2c1	nt	i	i	i	51	i
CCOc1ccccc1N1C(=O)CN(Cc2ccc(OC)c(OC)c2)C1=S	i	i	i	i	55.5	i
Cc1ccc(C(=O)NCc2ccc(N3CCN(C)CC3)cc2)cc1C	i	i	i	i	i	i
N#Cc1c(N2CCCC2)ccc(Br)c1Cl	17	i	i	i	i	i
O=C(NCCc1ccc2c(c1)OCCO2)c1cccc(S(=O)(=O)N2CCCC2)c1	nt	i	i	i	i	i
C=CCN1C(=O)c2ccc(C(=O)OCC(=O)Nc3ccccc3OC)cc2C1=O	nt	i	i	i	i	i
Cc1cc(C)c(OCC(=O)N2CCN(c3ncc(C(F)(F)F)cc3Cl)CC2)c(C)c1	i	i	i	i	i	i
